Consider one compound from ChEMBL document CHEMBL4371052, “Diarylcarbonates are a new class of deubiquitinating enzyme inhibitor” (Bioorg Med Chem Lett, 2019).

Calls of active or inactive are those of the source. The rule behind the calls is not given here.

The target in test [1] is Ubiquitin carboxyl-terminal hydrolase isozyme L5 (Homo sapiens) (UniProt Q9Y5K5). Kind of test: Inhibition of UCHL5 in HEK293T cell lysates at 25 uM using HA-tagged vinyl-sulfone as substrate measured after 2 to 30 mins by Western blot analysis. The test is classed as subcellular. As to conditions: Lysate. The gist of the method:
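HEK 293T lysate (1.5 mg/ml) given compound (25 μM) or DMSO at the same time as HA-Ub-VS (1.5 μM). Aliquots withdrawn over time were run on SDS-PAGE and immunoblotted for HA.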
A general note: A western blot detects proteins with antibodies after separation by electrophoresis.

The subject of a further test is B16-F10. In words: Cytotoxicity against mouse B16F10 cells assessed as decrease in cell viability treated every 24 hrs measured after 72 hrs by alamar blue assay. The test is classed as functional, cell-based. The gist of the method: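 MCF7 or B16/F10 cells dosed with compound every 24 h. Viable cells were quantified with Alamar Blue after 72 h.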
For orientation: Alamar Blue is a resazurin reagent that responds to reducing activity.

For test [2], the target named is Ubiquitin carboxyl-terminal hydrolase isozyme L1 (Homo sapiens) (UniProt P09936). In words: Inhibition of UCHL1 in HEK293T cell lysates at 25 uM using HA-tagged vinyl-sulfone as substrate preincubated for 19 to 60 mins followed by substrate addition and measured after 19 to 25 mins by Western blot analysis. The test is classed as subcellular. As to conditions: Lysate.

Test [3] deals with T1, Ubiquitin carboxyl-terminal hydrolase 19 (Homo sapiens) (UniProt O94966).
T1 sequence (whole entry): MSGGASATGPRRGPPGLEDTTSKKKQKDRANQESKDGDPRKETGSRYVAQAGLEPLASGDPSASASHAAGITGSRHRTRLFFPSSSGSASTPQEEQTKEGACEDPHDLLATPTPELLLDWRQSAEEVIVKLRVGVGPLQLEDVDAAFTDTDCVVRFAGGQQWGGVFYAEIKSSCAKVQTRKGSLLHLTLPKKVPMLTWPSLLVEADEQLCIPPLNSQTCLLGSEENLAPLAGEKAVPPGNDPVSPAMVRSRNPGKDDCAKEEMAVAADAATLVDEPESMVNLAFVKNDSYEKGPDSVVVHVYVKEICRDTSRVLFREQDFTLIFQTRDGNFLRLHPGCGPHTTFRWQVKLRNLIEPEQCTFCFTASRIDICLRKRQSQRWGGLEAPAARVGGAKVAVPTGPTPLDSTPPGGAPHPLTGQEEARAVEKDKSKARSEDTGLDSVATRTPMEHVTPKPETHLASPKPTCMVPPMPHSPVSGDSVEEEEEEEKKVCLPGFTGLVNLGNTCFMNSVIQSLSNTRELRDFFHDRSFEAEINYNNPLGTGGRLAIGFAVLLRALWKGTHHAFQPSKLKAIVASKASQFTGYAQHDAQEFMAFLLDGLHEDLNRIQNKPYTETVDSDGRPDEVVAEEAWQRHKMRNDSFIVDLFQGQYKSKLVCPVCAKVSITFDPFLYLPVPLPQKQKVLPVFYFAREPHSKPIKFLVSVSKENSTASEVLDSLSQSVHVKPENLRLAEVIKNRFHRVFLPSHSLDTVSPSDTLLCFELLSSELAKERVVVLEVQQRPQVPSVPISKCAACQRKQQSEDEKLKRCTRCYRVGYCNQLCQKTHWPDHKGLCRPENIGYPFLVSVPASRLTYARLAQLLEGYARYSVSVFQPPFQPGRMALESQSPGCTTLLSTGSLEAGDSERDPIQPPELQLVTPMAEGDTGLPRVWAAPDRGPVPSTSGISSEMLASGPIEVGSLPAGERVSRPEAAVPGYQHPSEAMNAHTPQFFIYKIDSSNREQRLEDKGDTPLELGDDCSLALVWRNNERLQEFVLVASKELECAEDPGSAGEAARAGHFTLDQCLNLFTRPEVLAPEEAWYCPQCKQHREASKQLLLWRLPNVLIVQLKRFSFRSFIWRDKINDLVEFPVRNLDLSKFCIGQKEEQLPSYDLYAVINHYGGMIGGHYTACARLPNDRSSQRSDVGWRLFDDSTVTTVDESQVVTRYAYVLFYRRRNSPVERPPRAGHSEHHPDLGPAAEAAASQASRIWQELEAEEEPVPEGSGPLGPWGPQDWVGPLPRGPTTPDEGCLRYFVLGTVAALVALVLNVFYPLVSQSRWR
Kind of test: Inhibition of USP19 in HEK293T cell lysates assessed as enzyme recovery at 250 uM using HA-tagged vinyl-sulfone as substrate […] followed by 10-fold dilution and subsequent substrate addition measured up to 2 hrs by Western blot analysis. The test is classed as subcellular. As to conditions: Lysate.

The target in test [4] is Ubiquitin carboxyl-terminal hydrolase 7 (Homo sapiens) (UniProt Q93009). Kind of test: Inhibition of USP7 in HEK293T cell lysates assessed as ratio of HA-Ub-VS modified USP7 to total USP7 at 50 uM using HA-Ub vinyl-sulfone as substrate preincubated for 19 to 60 mins followed by substrate addition and measured after 19 to 25 mins by Western blot analysis (reference value: 0.5). The note with it: Lysate. The test is classed as subcellular. The gist of the method:
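HEK 293T lysate incubated with compound, then treated with HA-Ub-VS. Samples were run on SDS-PAGE and blotted with anti-USP7, and the probe-modified USP7 band was distinguished from unmodified USP7.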

The target in test [5] is Ubiquitin carboxyl-terminal hydrolase 9X (Homo sapiens) (UniProt Q93008). Kind of test: Inhibition of USP9x in human K562 cells assessed as decrease in Bcr-Abl expression at 50 uM measured after 2 hrs by Western blot analysis. The test is classed as cell-based. The gist of the method: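 K562 cells treated with 50 μM compound for 2 h. Lysates were sonicated in SDS, and Bcr-Abl was immunoblotted with anti-Abl antibody.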
Chain of Ubiquitin carboxyl-terminal hydrolase 9X (Homo sapiens) (Q93008 whole entry): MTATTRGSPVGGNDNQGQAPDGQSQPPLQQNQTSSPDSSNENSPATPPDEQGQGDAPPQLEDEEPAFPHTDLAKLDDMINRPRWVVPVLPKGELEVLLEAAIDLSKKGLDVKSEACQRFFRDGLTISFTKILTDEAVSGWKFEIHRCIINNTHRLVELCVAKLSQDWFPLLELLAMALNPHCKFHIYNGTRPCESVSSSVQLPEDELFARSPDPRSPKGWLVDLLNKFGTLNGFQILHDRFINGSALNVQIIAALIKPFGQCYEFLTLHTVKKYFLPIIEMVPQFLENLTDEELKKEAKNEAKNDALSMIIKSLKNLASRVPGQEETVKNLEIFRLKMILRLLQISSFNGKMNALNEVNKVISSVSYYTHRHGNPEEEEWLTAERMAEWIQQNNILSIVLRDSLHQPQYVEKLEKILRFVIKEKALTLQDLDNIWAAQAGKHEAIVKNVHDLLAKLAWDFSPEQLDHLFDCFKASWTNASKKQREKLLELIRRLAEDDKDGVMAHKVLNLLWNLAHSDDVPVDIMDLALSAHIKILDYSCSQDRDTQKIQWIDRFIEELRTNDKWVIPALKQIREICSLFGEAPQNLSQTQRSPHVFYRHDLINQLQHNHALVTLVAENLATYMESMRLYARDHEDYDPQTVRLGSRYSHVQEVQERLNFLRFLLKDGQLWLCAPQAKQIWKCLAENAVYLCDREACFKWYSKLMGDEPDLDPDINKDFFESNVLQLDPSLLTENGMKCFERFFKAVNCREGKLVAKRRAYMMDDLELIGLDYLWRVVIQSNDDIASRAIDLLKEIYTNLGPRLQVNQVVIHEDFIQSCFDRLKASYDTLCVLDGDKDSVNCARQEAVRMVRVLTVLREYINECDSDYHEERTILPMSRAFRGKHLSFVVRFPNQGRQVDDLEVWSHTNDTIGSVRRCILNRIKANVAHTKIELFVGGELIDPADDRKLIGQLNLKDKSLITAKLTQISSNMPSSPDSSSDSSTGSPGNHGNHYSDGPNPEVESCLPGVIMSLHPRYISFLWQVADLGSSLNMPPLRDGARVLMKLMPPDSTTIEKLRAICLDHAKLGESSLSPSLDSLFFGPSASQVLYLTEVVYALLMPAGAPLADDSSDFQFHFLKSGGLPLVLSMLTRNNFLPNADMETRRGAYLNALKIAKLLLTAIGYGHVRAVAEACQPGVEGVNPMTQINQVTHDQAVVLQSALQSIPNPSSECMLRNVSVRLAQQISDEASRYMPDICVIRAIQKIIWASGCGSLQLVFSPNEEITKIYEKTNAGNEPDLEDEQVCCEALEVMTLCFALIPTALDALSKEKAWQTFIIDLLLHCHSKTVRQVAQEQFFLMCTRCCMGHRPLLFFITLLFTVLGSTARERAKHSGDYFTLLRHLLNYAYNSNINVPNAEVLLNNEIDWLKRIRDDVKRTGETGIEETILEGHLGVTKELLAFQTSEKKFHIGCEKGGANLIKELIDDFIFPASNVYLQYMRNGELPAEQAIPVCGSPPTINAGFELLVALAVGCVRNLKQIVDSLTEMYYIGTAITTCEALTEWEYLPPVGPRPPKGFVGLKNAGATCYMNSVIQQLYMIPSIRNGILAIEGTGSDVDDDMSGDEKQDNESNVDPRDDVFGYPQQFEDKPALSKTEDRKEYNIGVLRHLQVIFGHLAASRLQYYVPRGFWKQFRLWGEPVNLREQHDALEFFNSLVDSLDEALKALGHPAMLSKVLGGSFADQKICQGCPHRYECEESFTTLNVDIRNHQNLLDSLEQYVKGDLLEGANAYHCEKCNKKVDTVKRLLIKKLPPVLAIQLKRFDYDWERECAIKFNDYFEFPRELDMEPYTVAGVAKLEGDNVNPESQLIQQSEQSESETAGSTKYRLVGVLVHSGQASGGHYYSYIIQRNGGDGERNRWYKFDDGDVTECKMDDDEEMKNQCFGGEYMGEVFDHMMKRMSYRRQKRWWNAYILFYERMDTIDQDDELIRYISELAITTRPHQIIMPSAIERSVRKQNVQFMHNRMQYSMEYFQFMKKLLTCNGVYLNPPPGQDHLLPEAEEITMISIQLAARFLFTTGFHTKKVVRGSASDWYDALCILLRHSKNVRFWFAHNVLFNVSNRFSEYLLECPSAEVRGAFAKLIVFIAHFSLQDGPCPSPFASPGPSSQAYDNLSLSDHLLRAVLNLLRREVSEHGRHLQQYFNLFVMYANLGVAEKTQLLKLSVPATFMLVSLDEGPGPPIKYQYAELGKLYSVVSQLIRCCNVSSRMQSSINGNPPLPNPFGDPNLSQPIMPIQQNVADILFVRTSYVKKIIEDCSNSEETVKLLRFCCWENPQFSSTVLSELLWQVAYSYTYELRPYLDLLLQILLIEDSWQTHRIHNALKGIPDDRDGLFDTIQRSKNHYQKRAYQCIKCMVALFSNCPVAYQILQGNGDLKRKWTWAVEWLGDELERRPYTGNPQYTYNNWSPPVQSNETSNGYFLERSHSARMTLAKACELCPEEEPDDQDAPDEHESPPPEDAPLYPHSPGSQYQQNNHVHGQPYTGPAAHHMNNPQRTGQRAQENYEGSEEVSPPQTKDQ

Chain of Ubiquitin carboxyl-terminal hydrolase 7 (Homo sapiens) (Q93009 whole entry, looked up): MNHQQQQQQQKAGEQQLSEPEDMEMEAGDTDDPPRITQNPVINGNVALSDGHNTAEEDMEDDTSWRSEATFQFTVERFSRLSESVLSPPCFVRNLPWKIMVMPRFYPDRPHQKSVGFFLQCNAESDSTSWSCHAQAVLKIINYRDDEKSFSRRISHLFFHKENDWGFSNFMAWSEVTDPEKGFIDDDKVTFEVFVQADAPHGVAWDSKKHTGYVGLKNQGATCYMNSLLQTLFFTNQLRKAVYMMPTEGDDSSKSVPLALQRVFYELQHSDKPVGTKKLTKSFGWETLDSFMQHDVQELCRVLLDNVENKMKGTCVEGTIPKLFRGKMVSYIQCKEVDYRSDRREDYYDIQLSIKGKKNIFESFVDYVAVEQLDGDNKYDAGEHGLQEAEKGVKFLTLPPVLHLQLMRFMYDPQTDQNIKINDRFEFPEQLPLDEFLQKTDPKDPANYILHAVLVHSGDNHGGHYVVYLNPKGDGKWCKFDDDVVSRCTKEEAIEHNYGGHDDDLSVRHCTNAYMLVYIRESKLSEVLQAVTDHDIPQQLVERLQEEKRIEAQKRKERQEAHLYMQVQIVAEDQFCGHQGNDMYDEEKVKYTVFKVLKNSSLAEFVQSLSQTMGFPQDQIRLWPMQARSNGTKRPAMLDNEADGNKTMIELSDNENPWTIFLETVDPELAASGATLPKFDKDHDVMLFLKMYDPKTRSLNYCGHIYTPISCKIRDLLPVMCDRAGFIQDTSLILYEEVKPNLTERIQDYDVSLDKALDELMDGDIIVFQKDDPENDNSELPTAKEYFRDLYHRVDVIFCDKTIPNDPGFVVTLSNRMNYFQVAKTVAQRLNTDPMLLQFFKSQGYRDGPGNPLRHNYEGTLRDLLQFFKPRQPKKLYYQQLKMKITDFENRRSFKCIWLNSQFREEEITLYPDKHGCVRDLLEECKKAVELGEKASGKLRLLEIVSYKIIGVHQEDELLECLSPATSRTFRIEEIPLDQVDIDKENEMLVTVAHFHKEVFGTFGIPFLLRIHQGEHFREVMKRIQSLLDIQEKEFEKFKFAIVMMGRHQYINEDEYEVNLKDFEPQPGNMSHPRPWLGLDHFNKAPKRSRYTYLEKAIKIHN
Chain of Ubiquitin carboxyl-terminal hydrolase isozyme L5 (Homo sapiens) (Q9Y5K5 whole entry): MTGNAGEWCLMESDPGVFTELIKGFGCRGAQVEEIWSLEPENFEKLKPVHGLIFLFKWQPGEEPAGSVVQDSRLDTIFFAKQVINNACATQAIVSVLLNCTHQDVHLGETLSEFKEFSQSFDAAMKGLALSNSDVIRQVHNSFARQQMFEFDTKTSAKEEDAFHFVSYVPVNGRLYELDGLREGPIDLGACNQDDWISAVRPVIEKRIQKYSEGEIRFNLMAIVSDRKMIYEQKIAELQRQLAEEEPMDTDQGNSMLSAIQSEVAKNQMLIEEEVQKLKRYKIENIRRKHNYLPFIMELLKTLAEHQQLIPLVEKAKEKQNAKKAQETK
Chain of Ubiquitin carboxyl-terminal hydrolase isozyme L1 (Homo sapiens) (P09936 whole entry, looked up): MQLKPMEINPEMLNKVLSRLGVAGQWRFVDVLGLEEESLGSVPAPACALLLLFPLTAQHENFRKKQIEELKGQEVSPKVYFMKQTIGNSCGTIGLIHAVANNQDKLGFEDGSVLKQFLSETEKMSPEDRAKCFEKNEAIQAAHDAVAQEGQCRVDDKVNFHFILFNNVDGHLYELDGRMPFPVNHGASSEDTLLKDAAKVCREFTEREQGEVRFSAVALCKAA

For the compound `NCc1ccc(OC(=O)Oc2ccc3ccccc3c2)cc1`, the inhibition result in test [1], in test [2] and in test [3] was “inactive” each time. Besides, in the test with B16-F10, the result was Active. In addition, the Ratio in test [4] amounted to 0.4. Besides, the inhibition entry in test [5] was “Active”.
